Test results published in ChEMBL document CHEMBL3868583, “6-Aryl substituted 4-(4-cyanomethyl) phenylamino quinazolines as a new class of isoform-selective PI3K-alpha inhibitors” (Eur J Med Chem, 2016).
Values after ≈ are worked out from the molar mass of the structure shown.

Experiments:
[1] = Downregulation of PI3Kalpha expression in human MCF7 cells at 30 uM by Western blot analysis; format: functional, cell-based
In short: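 MCF-7 or PC-3 cells (2 × 10^6) treated with compound, lysed (1 × 10^6 cells) in cold NP-40 buffer with protease inhibitors 30 min on ice, 12,000 g 10 min 4 °C. 50 µg protein per lane on SDS-PAGE, PVDF transfer, 5% milk block, primary antibody 2 h, HRP secondary 1 h, ECL on film; β-actin internal control.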

[2] = molecular target: Phosphatidylinositol 4,5-bisphosphate 3-kinase catalytic subunit alpha isoform (Homo sapiens, UniProt P42336); test: Inhibition of PI3Kalpha (unknown origin) using diC8 PIP2 as substrate at 0.5 uM after 80 mins by ADP-glo assay
[3] = species: Homo sapiens; test: Selectivity ratio of IC50 for PI3Kdelta (unknown origin) to IC50 for PI3Kalpha (unknown origin)
[4] = species: Homo sapiens; test: Selectivity ratio of IC50 for PI3Kgamma (unknown origin) to IC50 for PI3Kalpha (unknown origin)
[5] = species: Homo sapiens; test: Selectivity ratio of IC50 for PI3Kbeta (unknown origin) to IC50 for PI3Kalpha (unknown origin)
[6] = Cytotoxicity against human HL60 cells assessed as cell growth inhibition after 48 hrs by MTT assay; format: functional; conditions: HL-60, 48 h
In short: (§1)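 MTT assay: 3 × 10^3 cells/well seeded, compounds added after 24 h at final […], 48 h exposure. MTT (2.5 mg/mL in PBS) added, formazan dissolved in DMSO, absorbance 570 nm. Viability as % of untreated; three independent experiments, mean ± SD.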

[7] = Cytotoxicity against human A375 cells assessed as cell growth inhibition after 48 hrs by MTT assay; format: functional; conditions: A-375, 48 h; in short: as §1
[8] = Cytotoxicity against human MCF7 cells assessed as cell growth inhibition after 48 hrs by MTT assay; format: functional; conditions: MCF7, 48 h; in short: as §1
[9] = Cytotoxicity against human PANC1 cells assessed as cell growth inhibition after 48 hrs by MTT assay; format: functional; conditions: PANC-1, 48 h; in short: as §1
[10] = Cytotoxicity against human PC3 cells assessed as cell growth inhibition after 48 hrs by MTT assay; format: functional; conditions: PC-3, 48 h; in short: as §1
[11] = Cytotoxicity against human FR2 cells assessed as cell growth inhibition after 48 hrs by MTT assay; format: toxicity, cell-based
[12] = Cytotoxicity against HEK293 cells assessed as cell growth inhibition after 48 hrs by MTT assay; format: toxicity, cell-based; conditions: human
[13] = Cytotoxicity against HGF cells assessed as cell growth inhibition after 48 hrs by MTT assay; format: toxicity, cell-based; conditions: human
[14] = system: MCF7; test: Induction of cell cycle arrest in human MCF7 cells assessed as accumulation at subG1 phase after 24 hrs by propidium iodide-staining based FACS analysis; format: functional
In short: (§2)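 MCF-7 or PC-3 cells treated at indicated concentrations for 24 h, pelleted, PBS-washed, fixed in ice-cold 70% ethanol overnight at 4 °C. RNase 0.2 mg/mL 1 h at 37 °C, propidium iodide 10 µg/mL 30 min dark. 10,000 events (FL2-A vs FL2-W) by flow cytometry; fractions in apoptosis/sub-G1, G1, S, G2-M.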

[15] = system: PC-3; test: Induction of cell cycle arrest in human PC3 cells assessed as accumulation at subG1 phase after 24 hrs by propidium iodide-staining based FACS analysis; format: functional
In short: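 PC-3 cells exposed 24 h at indicated concentrations, pelleted, fixed overnight in ice-cold 70% ethanol at 4 °C, RNase 0.2 mg/mL at 37 °C 1 h, propidium iodide 10 µg/mL 30 min in dark; 10,000 events acquired (FL2-A vs FL2-W); DNA histograms modelled for apoptotic (sub-G1), G1, S and G2-M fractions.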

[16] = Thermodynamic equilibrium solubility of compound in water up to 300 ug after 4 hrs by UV absorbance method; format: physicochemical; conditions: read-out: Therm_solubility
In short: (§3)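 Methanol stock evaporated in wells to give 1–300 µg solid; 200 µl medium (water, PBS, SGF or SIF) added, shaken 300 rpm 4 h at 25 ± 1 °C, equilibrated overnight, centrifuged; supernatant UV absorbance at λmax; saturation point from concentration–absorbance curve; triplicate.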

[17] = Thermodynamic equilibrium solubility of compound in PBS up to 300 ug after 4 hrs by UV absorbance method; format: physicochemical; conditions: read-out: Therm_solubility; in short: as §3
[18] = Thermodynamic equilibrium solubility of compound in simulated gastric fluid up to 300 ug after 4 hrs by UV absorbance method; format: ADME; conditions: read-out: Therm_solubility; in short: as §3
[19] = Thermodynamic equilibrium solubility of compound in simulated intestinal fluid up to 300 ug after 4 hrs by UV absorbance method; format: ADME; conditions: read-out: Therm_solubility; in short: as §3
[20] = Efflux ratio of permeability in human Caco2 cells after 90 mins by LC-MS/MS analysis; format: ADME, cell-based; conditions: Caco-2
In short: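 Caco-2 monolayers grown 21 days (TEER >500). Compound in HBSS with 10 mM HEPES dosed to the apical chamber, and in a repeat run to the basolateral chamber. Both chambers sampled at 0 and 90 min at 37 °C. Analysis by LC-MS/MS.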

[21] = molecular target: CYP3A4 (Homo sapiens, UniProt P08684); test: Inhibition of human CYP3A4 at 10 uM after 10 mins by fluorescence assay; format: ADME
[22] = molecular target: CYP2D6 (Homo sapiens, UniProt P10635); test: Inhibition of human CYP2D6 at 10 uM after 10 mins by fluorescence assay; format: ADME
[23] = molecular target: CYP2C9 (Homo sapiens, UniProt P11712); test: Inhibition of human CYP2C9 at 10 uM after 10 mins by fluorescence assay; format: ADME
[24] = molecular target: CYP2C19 (Homo sapiens, UniProt P33261); test: Inhibition of human CYP2C19 at 10 uM after 10 mins by fluorescence assay; format: ADME
[25] = molecular target: T1, CYP1A2 (Homo sapiens, UniProt P05177); test: Inhibition of human CYP1A2 at 10 uM after 10 mins by fluorescence assay; format: ADME
T1 sequence (P05177 whole entry): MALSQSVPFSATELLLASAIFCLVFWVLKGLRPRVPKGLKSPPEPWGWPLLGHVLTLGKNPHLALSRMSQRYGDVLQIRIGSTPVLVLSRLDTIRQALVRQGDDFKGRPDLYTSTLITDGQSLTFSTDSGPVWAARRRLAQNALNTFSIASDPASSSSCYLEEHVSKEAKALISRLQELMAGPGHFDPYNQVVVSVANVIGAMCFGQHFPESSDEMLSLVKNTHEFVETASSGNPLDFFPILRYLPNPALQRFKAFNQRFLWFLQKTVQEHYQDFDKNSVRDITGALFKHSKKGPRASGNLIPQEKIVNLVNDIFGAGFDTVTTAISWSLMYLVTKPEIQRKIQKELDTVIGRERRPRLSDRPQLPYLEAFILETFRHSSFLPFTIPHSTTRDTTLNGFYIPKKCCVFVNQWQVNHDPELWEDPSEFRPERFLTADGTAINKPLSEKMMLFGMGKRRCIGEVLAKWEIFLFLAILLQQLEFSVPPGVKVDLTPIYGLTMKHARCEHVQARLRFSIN

[26] = system: PC-3; test: Induction of cell cycle arrest in human PC3 cells assessed as accumulation at G1 phase at 20 uM after 24 hrs by propidium iodide-staining based FACS analysis (reference value: 39 %); format: functional; in short: as §2

Phosphatidylinositol 4,5-bisphosphate 3-kinase catalytic subunit alpha isoform, sequence (P42336 whole entry, canonical isoform): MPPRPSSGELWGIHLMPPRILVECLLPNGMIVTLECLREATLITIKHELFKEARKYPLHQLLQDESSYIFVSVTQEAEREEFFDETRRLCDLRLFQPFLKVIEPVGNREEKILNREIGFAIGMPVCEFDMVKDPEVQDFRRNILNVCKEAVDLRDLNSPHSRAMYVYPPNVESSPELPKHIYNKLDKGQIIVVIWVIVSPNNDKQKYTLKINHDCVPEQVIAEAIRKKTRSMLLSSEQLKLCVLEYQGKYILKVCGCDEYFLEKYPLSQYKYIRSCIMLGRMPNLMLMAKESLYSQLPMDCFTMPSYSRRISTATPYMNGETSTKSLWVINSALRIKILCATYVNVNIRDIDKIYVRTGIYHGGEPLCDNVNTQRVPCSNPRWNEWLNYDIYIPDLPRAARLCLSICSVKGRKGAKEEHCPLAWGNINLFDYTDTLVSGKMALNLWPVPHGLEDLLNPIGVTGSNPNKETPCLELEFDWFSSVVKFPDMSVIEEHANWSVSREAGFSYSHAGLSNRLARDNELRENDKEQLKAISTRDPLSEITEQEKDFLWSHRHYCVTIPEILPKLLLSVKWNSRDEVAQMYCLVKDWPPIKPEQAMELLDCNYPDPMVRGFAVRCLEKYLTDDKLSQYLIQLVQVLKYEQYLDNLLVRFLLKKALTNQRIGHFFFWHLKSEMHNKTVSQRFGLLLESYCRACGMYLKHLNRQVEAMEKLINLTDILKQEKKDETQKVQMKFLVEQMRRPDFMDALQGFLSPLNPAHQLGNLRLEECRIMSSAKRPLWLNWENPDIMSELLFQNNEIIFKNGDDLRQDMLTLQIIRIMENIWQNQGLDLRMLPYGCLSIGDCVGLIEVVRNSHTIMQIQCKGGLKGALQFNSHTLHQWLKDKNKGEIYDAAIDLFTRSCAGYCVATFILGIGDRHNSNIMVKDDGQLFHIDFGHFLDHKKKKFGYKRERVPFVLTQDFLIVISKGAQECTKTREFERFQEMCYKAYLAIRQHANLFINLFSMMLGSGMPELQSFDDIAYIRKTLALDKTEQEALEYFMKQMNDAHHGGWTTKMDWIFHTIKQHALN
CYP2C19, sequence (P33261 whole entry): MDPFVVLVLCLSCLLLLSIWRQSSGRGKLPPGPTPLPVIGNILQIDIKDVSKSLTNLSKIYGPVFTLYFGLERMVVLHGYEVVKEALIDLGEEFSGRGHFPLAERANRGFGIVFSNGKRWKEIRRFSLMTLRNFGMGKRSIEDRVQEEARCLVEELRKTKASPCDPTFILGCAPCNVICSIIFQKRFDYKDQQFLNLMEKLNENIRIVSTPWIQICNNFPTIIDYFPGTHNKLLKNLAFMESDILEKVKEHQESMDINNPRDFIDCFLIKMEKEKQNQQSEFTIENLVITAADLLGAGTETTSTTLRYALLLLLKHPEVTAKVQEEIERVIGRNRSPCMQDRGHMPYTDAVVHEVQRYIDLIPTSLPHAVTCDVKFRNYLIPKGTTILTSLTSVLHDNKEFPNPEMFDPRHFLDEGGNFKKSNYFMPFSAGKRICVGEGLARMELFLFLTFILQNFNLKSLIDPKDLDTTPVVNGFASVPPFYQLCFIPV
CYP2D6, sequence (P10635 whole entry): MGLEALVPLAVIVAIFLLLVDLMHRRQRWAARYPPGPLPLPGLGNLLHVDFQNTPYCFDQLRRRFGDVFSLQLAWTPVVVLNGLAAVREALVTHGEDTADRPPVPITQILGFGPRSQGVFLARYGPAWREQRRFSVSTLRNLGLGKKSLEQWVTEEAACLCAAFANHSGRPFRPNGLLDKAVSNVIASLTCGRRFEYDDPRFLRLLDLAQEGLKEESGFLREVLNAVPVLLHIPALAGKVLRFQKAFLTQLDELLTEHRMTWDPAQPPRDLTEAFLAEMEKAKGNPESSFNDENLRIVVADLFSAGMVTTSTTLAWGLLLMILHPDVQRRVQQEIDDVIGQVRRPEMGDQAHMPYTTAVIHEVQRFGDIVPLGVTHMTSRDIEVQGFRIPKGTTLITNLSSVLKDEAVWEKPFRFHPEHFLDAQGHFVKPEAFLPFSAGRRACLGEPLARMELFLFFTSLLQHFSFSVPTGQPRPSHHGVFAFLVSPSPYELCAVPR
CYP2C9, sequence (P11712 whole entry): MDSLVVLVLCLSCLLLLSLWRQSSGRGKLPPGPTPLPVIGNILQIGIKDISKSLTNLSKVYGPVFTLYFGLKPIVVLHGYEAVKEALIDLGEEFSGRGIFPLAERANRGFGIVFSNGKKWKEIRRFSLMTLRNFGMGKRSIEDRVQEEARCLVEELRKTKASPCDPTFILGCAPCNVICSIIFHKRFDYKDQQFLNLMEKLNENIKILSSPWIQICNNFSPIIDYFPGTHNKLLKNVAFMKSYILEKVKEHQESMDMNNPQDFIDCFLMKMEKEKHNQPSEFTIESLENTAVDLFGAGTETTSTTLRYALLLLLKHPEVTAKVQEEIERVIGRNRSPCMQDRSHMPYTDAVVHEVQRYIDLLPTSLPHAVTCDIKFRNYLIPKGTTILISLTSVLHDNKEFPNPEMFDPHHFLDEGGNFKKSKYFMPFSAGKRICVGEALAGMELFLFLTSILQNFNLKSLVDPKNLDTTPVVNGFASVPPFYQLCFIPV
CYP3A4, sequence (P08684 whole entry): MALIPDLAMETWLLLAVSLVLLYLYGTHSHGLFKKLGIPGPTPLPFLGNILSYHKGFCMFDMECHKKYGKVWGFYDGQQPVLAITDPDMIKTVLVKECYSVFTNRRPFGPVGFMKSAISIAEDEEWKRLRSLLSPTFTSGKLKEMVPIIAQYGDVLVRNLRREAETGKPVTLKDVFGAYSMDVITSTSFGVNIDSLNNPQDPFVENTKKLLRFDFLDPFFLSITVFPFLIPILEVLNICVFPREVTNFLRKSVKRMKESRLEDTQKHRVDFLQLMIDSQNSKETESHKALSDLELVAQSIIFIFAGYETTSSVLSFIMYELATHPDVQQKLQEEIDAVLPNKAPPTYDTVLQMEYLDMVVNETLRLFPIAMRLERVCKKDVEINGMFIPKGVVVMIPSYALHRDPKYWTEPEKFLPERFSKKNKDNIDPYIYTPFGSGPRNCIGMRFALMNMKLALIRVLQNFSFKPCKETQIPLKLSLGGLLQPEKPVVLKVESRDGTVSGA

SMILES | inhibition [2] | Ratio IC50 [3] | Ratio IC50 [4] | Ratio IC50 [5] | GI50 [6] | GI50 [7] | GI50 [8] | GI50 [9] | GI50 [10] | GI50 at 48 h [11] | GI50 at 48 h [12] | GI50 at 48 h [13] | Activity [14] | Activity [15] | solubility thermodynamic at 4 h [16] | solubility thermodynamic at 4 h [17] | solubility thermodynamic at 4 h [18] | solubility thermodynamic at 4 h [19] | efflux ratio at 1.5 h [20] | inhibition at 10 min, 10 µM [21] | other results
N#CCc1ccc(Nc2ncnc3ccc(-c4ccc5[nH]ccc5c4)cc23)cc1 | 47.5% | > 49.7 | 3.7 | > 49.7 | 18 µM | 31 µM | 7 µM | 16 µM | 24 µM | > 50 µM | > 50 µM | > 50 µM | Dose-dependent effect | Dose-dependent effect | 10 µg/mL (≈ 26.6 µM) | 10 µg/mL (≈ 26.6 µM) | 80 µg/mL (≈ 213 µM) | 5 µg/mL (≈ 13.3 µM) | 1.3 | 51% | Activity [1]: 44%; inhibition at 10 min, 10 µM [22]: 29%; inhibition at 10 min, 10 µM [23]: 88%; inhibition at 10 min, 10 µM [24]: 10%; inhibition at 10 min, 10 µM [25]: 30%
N#CCc1ccc(Nc2ncnc3ccc(-c4cncc5ccccc45)cc23)cc1 | 48.8% | 5.9 | 56 | > 133 | 10 µM | 12 µM | 12 µM | 9 µM | 9 µM | > 50 µM | > 50 µM | > 50 µM | Dose-dependent effect | Dose-dependent effect | 1 µg/mL (≈ 2.58 µM) | 1 µg/mL (≈ 2.58 µM) | 800 µg/mL (≈ 2060 µM) | 1 µg/mL (≈ 2.58 µM) | 1.2 | 27% | Activity [26]: 65%; inhibition at 10 min, 10 µM [22]: -35%; inhibition at 10 min, 10 µM [23]: 87%; inhibition at 10 min, 10 µM [24]: 34%; inhibition at 10 min, 10 µM [25]: 72%
